# Assay results as given in ChEMBL document CHEMBL2311264, “Synthesis and anticancer activity of heteroaromatic linked 4β-amido podophyllotoxins as apoptotic inducing agents” (Bioorg Med Chem Lett, 2013).
# Active and inactive are the calls of the source. No cut-off for these calls is given here.
# Columns and labels:
# A549 [1] = assay: Induction of apoptosis in human A549 cells assessed as increase in caspase3 activity at 3 uM after 48 hrs relative to control; type: functional
# Procedure, shortened: (§1)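 A-549 cells were seeded at 2.5 × 10^6/well and treated 48 h alongside etoposide, then scraped and lysed on ice. Supernatant was mixed with 2X assay buffer and Ac-DEVD-AFC substrate for 1 h. Fluorescence (ex 400, em 505 nm) was read every 5 min, normalized to Bradford protein and expressed as fold over control. Two experiments, each in triplicate.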
# A549 [2] = assay: Induction of apoptosis in human A549 cells assessed as increase in fluorescence at 3 uM after 24 hrs by Hoechst staining method relative to control; type: functional, cell-based
# Procedure, shortened: (§2)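 Cells were seeded at 10,000 per coverslip and grown 24 h, then treated 24 h. Vehicle control was 0.001% DMSO; etoposide was the standard. Hoechst at […] with 4% paraformaldehyde was added for 30 min at 37 °C. Random fields were imaged by fluorescence microscopy and apoptotic cells scored manually by cytoplasmic condensation, apoptotic bodies, nuclear fragmentation and relative fluorescence.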
# A549 [3] = assay: Induction of apoptosis in human A549 cells assessed as nuclear fragmentation at 3 uM after 24 hrs by Hoechst staining method; type: functional, cell-based; procedure, shortened: as §2
# A549 [4] = assay: Induction of apoptosis in human A549 cells assessed as apoptotic bodies at 3 uM after 24 hrs by Hoechst staining method; type: functional, cell-based; procedure, shortened: as §2
# A549 [5] = assay: Induction of apoptosis in human A549 cells assessed as cytoplasmic condensation at 3 uM after 24 hrs by Hoechst staining method; type: functional, cell-based; procedure, shortened: as §2
# A549 [6] = assay: Induction of apoptosis in human A549 cells assessed as DNA fragmentation at 3 uM after 48 hrs by agarose gel electrophoretic analysis; type: functional, cell-based
# Procedure, shortened: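 Cells were seeded at 1 × 10^6/well and grown 48 h, then treated 48 h. Cells were pelleted and lysed. Lysate was given SDS and RNase-A at 56 °C for 2 h, then proteinase K at 37 °C for 2 h. DNA was precipitated with ammonium acetate and cold ethanol, washed with 80% ethanol and dissolved in TE. Laddering was read on 2% agarose gel in TE; 50 bp marker.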
# A549 [7] = assay: Induction of cell cycle arrest in human A549 cells assessed as G2/M phase cells at 3 uM by FACS analysis (reference value: 9.89%); type: functional
# A549 [8] = assay: Induction of cell cycle arrest in human A549 cells assessed as G2/M phase cells at 1 uM by FACS analysis (reference value: 9.89%); type: functional
# A549 [9] = assay: Induction of cell cycle arrest in human A549 cells assessed as S phase cells at 3 uM by FACS analysis (reference value: 3.69%); type: functional
# A549 [10] = assay: Induction of cell cycle arrest in human A549 cells assessed as S phase cells at 1 uM by FACS analysis (reference value: 3.69%); type: functional
# A549 [11] = assay: Induction of cell cycle arrest in human A549 cells assessed as G1 phase cells at 3 uM by FACS analysis (reference value: 85.33%); type: functional
# A549 [12] = assay: Induction of cell cycle arrest in human A549 cells assessed as G1 phase cells at 1 uM by FACS analysis (reference value: 85.33%); type: functional
# A549 [13] = assay: Induction of cell cycle arrest in human A549 cells assessed as sub G1 phase cells at 3 uM by FACS analysis (reference value: 1.08%); type: functional
# A549 [14] = assay: Induction of cell cycle arrest in human A549 cells assessed as sub G1 phase cells at 1 uM by FACS analysis (reference value: 1.08%); type: functional
# HeLa = assay: Cytotoxicity against human HeLa cells […] by MTT assay; type: functional, cell-based
# B16 = assay: Cytotoxicity against mouse B16 cells […] by MTT assay; type: functional, cell-based
# A549 [15] = assay: Cytotoxicity against human A549 cells […] by MTT assay; type: functional, cell-based
# A549 [16] = assay: Induction of apoptosis in human A549 cells assessed as increase in caspase3 activity at 1 uM after 48 hrs relative to control; type: functional; procedure, shortened: as §1
# A549 [17] = assay: Induction of apoptosis in human A549 cells assessed as increase in fluorescence at 1 uM after 24 hrs by Hoechst staining method relative to control; type: functional, cell-based; procedure, shortened: as §2
# A549 [18] = assay: Induction of apoptosis in human A549 cells assessed as nuclear fragmentation at 1 uM after 24 hrs by Hoechst staining method; type: functional, cell-based; procedure, shortened: as §2
# A549 [19] = assay: Induction of apoptosis in human A549 cells assessed as apoptotic bodies at 1 uM after 24 hrs by Hoechst staining method; type: functional, cell-based; procedure, shortened: as §2
# A549 [20] = assay: Induction of apoptosis in human A549 cells assessed as cytoplasmic condensation at 1 uM after 24 hrs by Hoechst staining method; type: functional, cell-based; procedure, shortened: as §2
# ACHN = assay: Cytotoxicity against human ACHN cells […] by MTT assay; type: functional, cell-based
# HT-29 = assay: Cytotoxicity against human HT-29 cells after 72 hrs by MTT assay; type: functional, cell-based; conditions: HT-29, 72 h
smiles,measurement,setting,value
COc1cc([C@@H]2c3cc4c(cc3[C@@H](O[C@@H]3O[C@@H]5CO[C@@H](C)O[C@H]5[C@H](O)[C@H]3O)[C@H]3COC(=O)[C@H]23)OCO4)cc(OC)c1O [ETOPOSIDE],fold change (FC),A549 [1],6
same,Activity,A549 [2],Active
same,Activity,A549 [3],Active
same,Activity,A549 [4],Active
same,Activity,A549 [5],Active
same,Activity,A549 [6],Active
same,Activity,A549 [7],57.86%
same,Activity,A549 [8],32.33%
same,Activity,A549 [9],2.42%
same,Activity,A549 [10],4.1%
same,Activity,A549 [11],31.49%
same,Activity,A549 [12],62.32%
same,Activity,A549 [13],8.3%
same,Activity,A549 [14],1.25%
same,IC50,HeLa,1.52 µM
same,IC50,B16,1.39 µM
same,IC50,A549 [15],2.8 µM
COc1cc([C@@H]2c3cc4c(cc3[C@@H](NC(=O)c3cc(-c5ccc(Cl)c(Cl)c5)[nH]n3)[C@H]3COC(=O)[C@H]23)OCO4)cc(OC)c1OC,fold change (FC),A549 [1],6
same,fold change (FC),A549 [16],4
same,Activity,A549 [17],Active
same,Activity,A549 [2],Active
same,Activity,A549 [3],Active
same,Activity,A549 [18],Active
same,Activity,A549 [4],Active
same,Activity,A549 [19],Active
same,Activity,A549 [5],Active
same,Activity,A549 [20],Active
same,Activity,A549 [6],Active
same,Activity,A549 [7],61.28%
same,Activity,A549 [8],27.68%
same,Activity,A549 [9],8.96%
same,Activity,A549 [10],2.27%
same,Activity,A549 [11],27.71%
same,Activity,A549 [12],63.35%
same,Activity,A549 [13],2.05%
same,Activity,A549 [14],6.77%
same,IC50,HeLa,9.3 µM
same,IC50,ACHN,15.9 µM
same,IC50,B16,9.5 µM
same,IC50,HT-29,7.1 µM
same,IC50,A549 [15],2.1 µM
